# High-throughput results as filed in PubChem.
# An excerpt weighted towards active compounds, which were near 5.8% of everything screened.
# ROMK mod – modulators of human ROMK potassium channel; Tet-inducible ROMK, thallium flux fluorescence; actives lie on both sides; P48048; AID 1918; 130,000 compounds, 2% hits; B-score at 10 µM;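 active = signal ratio slope over the read window, or its plate-corrected B-score, at least 3 SD from the plate mean, either direction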;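 also: B-score of the F/F0 ratio slope over 7 to 12 s after thallium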
# KCC2 mod – modulators of human KCC2 chloride dependent transport. KCC2 cells, thallium flux FluoZin-2 fluorescence. B-score of Tl+ flux slope (higher = more flux/activation; lower = inhibition) at 10 µM. 190,000 compounds, 2.2% hits. Q9H2X9. AID 1456;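 active = thallium flux slope and its plate-corrected score both differing from the plate sample mean at a set confidence after two filtering rounds, in either direction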;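 also: slope of fluorescence scaled to starting intensity during 10 to 20 s after thallium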
# Target sequence (Q9H2X9 whole entry, looked up): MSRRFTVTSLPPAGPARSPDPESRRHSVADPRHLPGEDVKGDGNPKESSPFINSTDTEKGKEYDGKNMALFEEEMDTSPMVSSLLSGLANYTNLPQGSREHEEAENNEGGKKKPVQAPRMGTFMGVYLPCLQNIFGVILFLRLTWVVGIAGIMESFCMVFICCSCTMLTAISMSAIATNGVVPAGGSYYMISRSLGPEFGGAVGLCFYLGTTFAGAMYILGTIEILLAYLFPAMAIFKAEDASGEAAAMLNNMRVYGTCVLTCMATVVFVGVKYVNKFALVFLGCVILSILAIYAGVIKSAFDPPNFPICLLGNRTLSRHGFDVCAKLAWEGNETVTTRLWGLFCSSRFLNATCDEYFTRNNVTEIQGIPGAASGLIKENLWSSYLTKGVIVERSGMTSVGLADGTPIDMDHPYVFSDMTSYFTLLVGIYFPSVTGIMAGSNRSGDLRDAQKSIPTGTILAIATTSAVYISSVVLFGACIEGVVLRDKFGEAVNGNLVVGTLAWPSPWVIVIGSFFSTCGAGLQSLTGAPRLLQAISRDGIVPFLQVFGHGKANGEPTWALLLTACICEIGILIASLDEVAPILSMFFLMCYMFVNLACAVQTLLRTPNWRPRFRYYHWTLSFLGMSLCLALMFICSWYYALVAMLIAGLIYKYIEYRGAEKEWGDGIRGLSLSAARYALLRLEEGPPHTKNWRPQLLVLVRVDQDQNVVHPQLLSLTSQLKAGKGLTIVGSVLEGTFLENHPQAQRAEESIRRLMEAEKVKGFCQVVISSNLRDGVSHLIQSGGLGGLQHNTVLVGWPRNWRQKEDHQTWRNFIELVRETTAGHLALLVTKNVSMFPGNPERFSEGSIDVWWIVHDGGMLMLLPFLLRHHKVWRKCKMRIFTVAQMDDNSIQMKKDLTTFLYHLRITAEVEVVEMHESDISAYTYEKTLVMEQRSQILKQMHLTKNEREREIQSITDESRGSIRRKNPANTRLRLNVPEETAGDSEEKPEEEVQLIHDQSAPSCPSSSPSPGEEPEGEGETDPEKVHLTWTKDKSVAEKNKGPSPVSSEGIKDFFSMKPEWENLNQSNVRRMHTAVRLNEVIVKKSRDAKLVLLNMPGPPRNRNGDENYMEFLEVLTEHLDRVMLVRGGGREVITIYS
# RBBP9 inhibitor – inhibitors of human serine hydrolase RBBP9. recombinant RBBP9, FP-Rh probe fluorescence polarization. inhibition, % at 7.94 µM. 220,000 compounds, 0.2% hits;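 active = inhibition above the campaign mean of all tested compounds plus 3 SD, cut at about 14% in these data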;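 also: plate controls were DMSO wells with RBBP9 for no effect and wells lacking RBBP9 protein for full effect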
#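 Test system: recombinant human RBBP9. Quantity: 2.5 µM RBBP9 dispensing solution, before mixing. Detection: FP readout at 525/598 nm. Reagent: Serine-hydrolase probe FP-Rh, 375 nM pre-mixing. Measure: % inhibition. Control set: DMSO-treated enzyme wells and wells lacking RBBP9. Buffer or medium: Tris-NaCl-Pluronic buffer, pH 8.0. Times: preincubation 30 min plus labeling 45 min at 25 °C.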
# WT yeast gro inh – growth inhibition of WT yeast, mitochondrial fusion screen | mitochondrial fusion phenotypic screen, WT strain | 190,000 compounds, 2.1% hits | inhibition, % at 10 µM; in the data active = inhibition above about 58%; tested in S. cerevisiae
# 14-3-3 Bad PPI – disrupts binding of bovine 14-3-3 zeta to phospho-Bad peptide. TR-FRET 14-3-3zeta/Dy647-pBad peptide displacement, 1 h. P63103. inhibition, % at 21.7 µM. 220,000 compounds, 0.71% hits;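 active = inhibition above about 70%, limit read from the data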;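 also: 0% = full 14-3-3 plus peptide FRET controls and 100% = background without 14-3-3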
# p47phox inh – inhibitors of human p47phox binding. 220,000 compounds, 0.53% hits. P14598. p47phox/p22phox peptide binding, fluorescence polarization, 2 h. AID 1274. inhibition, % at 24.7 µM;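 active = inhibition above about 30%, limit read from the data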;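 also: 0% = p47phox with labelled peptide and 100% = labelled peptide alone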
# * = called active by the depositor; i = inactive; nt = not tested or not shown; [ ] = remark or other dose.
SMILES,ROMK mod,KCC2 mod,RBBP9 inhibitor,WT yeast gro inh,14-3-3 Bad PPI,p47phox inh
COC(=O)c1c(C)[nH]c(C(=O)CSc2ncnc3sc(-c4ccccc4)cc23)c1C,-0.0172,2.18,-5.0,7.6,3.8,-3.3
C/C(=N\OCC(=O)Nn1c(=O)[nH]c2ccccc2c1=O)c1cccs1,0.286,-0.279,-0.7,-1.0,-6.0,173.9*
CC1CCc2sc(C(=O)NCc3ccc(F)cc3)cc2C1 (stereo unspecified),-0.429,-0.876,-9.0,30.8,10.4,-9.9
CCOC(=O)c1cnn(-c2sc(C(=O)OCC)c(C)c2C(=O)OCC)c1N,nt,43.2*,-4.1,nt,nt,nt
COc1cc(/C=C2/SC(=O)N(Cc3ccccc3Cl)C2=O)ccc1OCc1ccncc1,nt,-0.618,2.7,3.2,3.3,31.5*
CCCSc1cc(NCCOC(C)=O)c([N+](=O)[O-])c2nonc12,-0.357,-0.638,-1.8,4.6,15.3,-6.6
O=C(COc1ccccc1)NNC1=NS(=O)(=O)c2ccccc21,-0.956,-0.145,-1.5,4.6,-4.1,4.2
Cc1n[nH]c(=S)n1-c1cccc(Cl)c1,0.00161,1.52,-9.5,2.2,-18.9,-2.2
Nc1c(-c2ccccc2)c(CSc2nc3ccccc3[nH]2)nn1-c1cccc(Cl)c1,-1.95,-1.76,-18.0,71.0*,15.5,-51.1
CC(=O)Cc1nsc(NC(=O)c2ccc(-c3ccc(Cl)c(Cl)c3)o2)n1,0.156,-1.4,-14.5,69.2*,2.4,-39.3
COc1ccc(NC(=O)c2cc(S(=O)(=O)N(Cc3ccccc3)c3ccccc3)ccc2Cl)cn1,nt,-3.34,-23.2,22.0,-7.5,-131.3
O=C(c1cc(-c2ccccc2)nc2ccccc12)N1CCCc2ccccc21,-0.504,-1.13,-4.5,62.9*,0.5,-27.3
N=c1n(CC(=O)c2ccc([N+](=O)[O-])cc2)c2ccccc2n1Cc1ccc(Cl)cc1,nt,-0.613,-4.2,7.4,27.3,-2.5
CCOC(=O)C1=NN(C(=O)Cc2ccccc2)C(O)(c2ccc(Cl)cc2)C1 (stereo unspecified),-0.0221,1.34,-6.5,7.2,0.6,-6.9
Cc1ccc(C)c(NC(=O)c2ccccc2C(=O)c2ccccc2)c1,1.09,-0.247,-7.8,62.8*,-10.7,-9.0
Cc1ccc(Cl)cc1N1CCN(C(=O)Cn2ccc3ccccc3c2=O)CC1,-3.64*,nt,-2.1,4.4,-8.4,-15.9
Cc1ccccc1-n1c(SCC(=O)NCc2cccs2)nc2ccccc2c1=O,nt,-0.7,-9.2,-12.3,3.0,30.4*
CC1=NN(c2ccccc2)C(=O)/C1=C\c1ccc(Br)s1,1.33,0.436,-0.3,11.0,-6.5,-3.4
Cc1cccc(C)c1NC(=S)NC(C)CCc1ccccc1 (stereo unspecified),nt,-1.38,4.1,72.9*,-5.4,-4.4
Cc1cc2c(C)nc(N/N=C/c3ccc([N+](=O)[O-])cc3)nc2o1,nt,0.638,-5.8,8.2,48.1,44.1*
O=C(C1=C[C@H](c2csc3ccccc23)C[C@H](OCc2ccc(CO)cc2)O1)N1CCN(Cc2ccc3c(c2)OCO3)CC1,nt,-0.312,-14.2,97.7*,4.1,-26.6
CC(O)CNCCNCc1c(OCc2ccccc2)ccc2ccccc12 (stereo unspecified),nt,-0.799,-8.9,-0.1,77.0*,10.6
CCOC(=O)C1CCCN(Cc2cccs2)C1 (stereo unspecified),-0.00795,0.206,-0.9,-3.2,71.0*,1.1
Cn1c(/N=C/c2cccs2)nc2ccccc21,0.355,nt,2.2,5.5,0.3,-1.5
O=C(Nc1cccc(F)c1)c1ccc(-c2ccccc2Cl)o1,0.587,-1.59,-15.9,76.5*,0.7,-33.0
SMILES,ROMK mod,KCC2 mod,RBBP9 inhibitor,WT yeast gro inh,14-3-3 Bad PPI,p47phox inh
COc1ccc(OCC(=O)NNC(=O)c2cccnc2)cc1,nt,1.24,-2.0,-3.6,91.5*,5.0
COc1cc(NC(=O)c2cccs2)c(OC)cc1NC(=O)CCC(=O)Nc1ccc2ncccc2c1,0.487,-1.09,-8.6,-11.7,48.9,25.5
COc1ccc(-c2nn[nH]n2)cc1OC,-0.306,nt,-5.2,24.7,36.1,11.0
Cc1cnn(C(=S)NCc2ccc(Cl)cc2)c1,0.765,0.866,-7.4,68.0*,-10.4,-8.2
COc1cccc2c1C(=O)c1c(O)c3c(c(O)c1C2=O)C[C@@](O)(C(C)=O)C[C@@H]3O[C@H]1C[C@H](N)[C@H](O)[C@H](C)O1,nt,i,27.3*,66.8*,-14.5,-253.4
COc1ccc(C2CC(=O)C(C(c3ccc(O)cc3)C3C(=O)CC(c4ccc(OC)cc4)CC3=O)C(=O)C2)cc1 (stereo unspecified),0.59,0.103,-0.4,nt,4.6,-4.5
COc1ccc(C(C)=O)cc1CSc1nc2ccccc2c(=O)n1-c1cccc(C)c1,-0.379,-1.36,-5.8,64.8*,-8.9,2.0
Cc1c(-c2cccs2)[n+](=O)c2c(n1[O-])CCCCC2,-0.531,nt,-0.8,58.0*,2.7,-8.8
CCc1ccc(/C=c2\s/c(=C\C(=O)C(C)(C)C)[nH]c2=O)cc1,-0.293,7.01*,-14.4,-1.0,-5.5,-11.7
CCOc1ccc(S(=O)(=O)N(C)c2ccc(OCC(=O)NCc3ccc(C(=O)OC)cc3)cc2)cc1,-0.0516,-0.39,-6.6,4.4,-6.4,-10.4
O=C(NCCC1=CCCCC1)C1CCN(S(=O)(=O)c2ccc(Br)s2)CC1,0.301,-1.11,-10.8,10.2,1.5,-7.3
N#C/C(=C\c1ccccc1[N+](=O)[O-])C(=O)NC1CCCCC1,nt,0.00342,-2.5,58.1*,-7.4,3.9
CC(/C=N\NC(=O)CN1CCN(S(=O)(=O)c2ccc(C)cc2)CC1)=C\c1ccccc1,nt,0.145,-11.7,1.1,80.5*[fluorescence artefact?],-9.9
COc1ccc(C(C)=O)cc1CSc1nc2ccccc2c(=O)n1-c1ccccc1C,0.182,-0.133,-6.6,61.1*,-32.1,-17.3
CCOC(=O)C1CCN(c2c(Nc3ccc(C)c(C)c3)c(=O)c2=O)CC1,nt,0.0356,6.3,nt,1.5,-9.0
Cc1ccc(N=Cc2c(O)n(-c3ccc4c(c3)OCO4)c(=O)c3ccccc23)cc1,2.21,nt,-2.2,73.0*,19.0,28.2
O=S1(=O)CC2NC(=S)N(c3cccc(Br)c3)C2C1 (stereo unspecified),0.35,0.622,-2.6,nt,-0.7,-1.1
CCOc1ccccc1N1CCN(C(=O)c2cccc(-c3ccc(O)cc3)c2)CC1,-0.364,-1.44,-4.0,16.9,-10.6,-17.0
Nc1c(-c2ccccc2)c(CSc2nc3ccccc3[nH]2)nn1-c1ccc(Cl)cc1,-0.625,-0.306,-13.4,71.8*,21.4,-16.3
COc1ccc(N2CC(O)=C(c3nc4ccccc4s3)C2=N)cc1,nt,-0.864,-2.6,-3.0,-5.0,-9.0
O=C1CC(SCc2nc3ccccc3[nH]2)C(=O)N1c1cccc(F)c1 (stereo unspecified),nt,0.441,-13.8,76.0*,3.0,-10.5
CCOC(=O)C(C)Sc1ncc(-c2ccccc2)cn1 (stereo unspecified),0.339,-1.67,-9.2,1.4,-13.2,-10.3
O=C(c1ccc(COc2ccc(Cl)cc2)o1)N1CCN(Cc2ccc3c(c2)OCO3)CC1,nt,nt,-2.5,75.8*,6.6,-6.8
